Results: ChEMBL document CHEMBL1800022, “Structure-activity relationships of a series of analogues of the RFamide-related peptide 26RFa” (J Med Chem, 2011)
Non-standard residues stand in square brackets, D forms with d. Residues, ends and D or L forms follow the SMILES beside them. *: point of attachment. Cha = N[C@@H](CC1CCCCC1)C(=O)O; Tle = CC(C)(C)[C@H](N)C(=O)O; X3 = C1CCN(N(N2CCCCC2)*)CC1; hSer = N[C@@H](CCO)C(=O)O; 2Furoyl = O=C(c1ccco1)*; Nva = CCC[C@H](N)C(=O)O; Abu = CC[C@H](N)C(=O)O; NHBn = c1ccc(CN*)cc1; Piv = CC(C)(C)C(=O)*; X1 = CCN(Cc1ccccc1)*

target: T1, Pyroglutamylated RF-amide peptide receptor (Homo sapiens, UniProt Q96P65); test: Agonist activity at DYKDDDDK-flagged human GPR103 receptor expressed in CHO-K1 cells co-expressing G-protein alpha16 assessed as stimulation of calcium mobilization after 2 mins by fluorometric analysis; type: functional, cell-based
T1 sequence (Q96P65 whole entry): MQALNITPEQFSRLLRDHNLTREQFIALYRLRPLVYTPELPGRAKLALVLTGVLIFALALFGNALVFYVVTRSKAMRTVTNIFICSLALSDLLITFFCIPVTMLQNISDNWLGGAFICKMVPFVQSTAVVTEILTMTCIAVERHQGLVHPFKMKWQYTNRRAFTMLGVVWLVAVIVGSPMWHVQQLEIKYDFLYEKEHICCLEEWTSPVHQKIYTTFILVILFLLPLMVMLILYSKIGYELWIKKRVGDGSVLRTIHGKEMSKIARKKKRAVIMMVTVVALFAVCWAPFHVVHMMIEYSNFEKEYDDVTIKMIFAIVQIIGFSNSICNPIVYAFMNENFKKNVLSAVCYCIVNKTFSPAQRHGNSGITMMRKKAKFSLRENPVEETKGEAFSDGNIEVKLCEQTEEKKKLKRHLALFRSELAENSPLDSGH
Summary of the method: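 CHO-K1 cells stably expressing Gα16 and C-terminally flag-tagged human GPR103 (Geneticin-selected), plated at 40 000 cells/well 24 h before assay. Loaded with 2 μM Fluo-4AM for 1 h, washed, then 30 min in HBSS with 2.5 mM probenecid and 5 mM HEPES. Peptides added at 10^-12 to 10^-5 M final and fluorescence read for 2 min. Triplicates; EC50 from sigmoidal variable-slope fit, at least three experiments.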

Compared with CC(=O)NCC(=O)NCC(=O)N[C@@H](Cc1ccccc1)C(=O)N[C@@H](CO)C(=O)N[C@@H](Cc1ccccc1)C(=O)N[C@@H](CCCNC(=N)N)C(=O)N[C@@H](Cc1ccccc1)C(N)=O (Ac-GGFSFRF-NH2), C[C@H](N)C(=O)NCC(=O)N[C@@H](Cc1ccccc1)C(=O)N[C@@H](CO)C(=O)N[C@@H](Cc1ccccc1)C(=O)N[C@@H](CCCNC(=N)N)C(=O)N[C@@H](Cc1ccccc1)C(N)=O (H-AGFSFRF-NH2) is 2.3-fold higher in EC50: 1440 nM for the first, 3350 nM for the second. The first is the more potent here.

CC(C)C[C@H](NC(=O)[C@@H]1CCCN1)C(=O)NCC(=O)N[C@@H](CC(N)=O)C(=O)N[C@@H](CC(C)C)C(=O)N[C@@H](C)C(=O)N[C@@H](CCC(=O)O)C(=O)N[C@@H](CCC(=O)O)C(=O)N[C@@H](CC(C)C)C(=O)N[C@@H](CC(N)=O)C(=O)NCC(=O)N[C@@H](Cc1ccc(O)cc1)C(=O)N[C@@H](CO)C(=O)N[C@@H](CCCN=C(N)N)C(=O)N[C@@H](CCCCN)C(=O)N[C@@H](CCCCN)C(=O)NCC(=O)NCC(=O)N[C@@H](Cc1ccccc1)C(=O)N[C@@H](CO)C(=O)N[C@@H](Cc1ccccc1)C(=O)N[C@@H](CCCN=C(N)N)C(=O)N[C@@H](Cc1ccccc1)C(N)=O (H-PLGNLAEELNGYSRKKGGFSFRF-NH2) and CC(C)C[C@H](NC(=O)[C@H](CC(N)=O)NC(=O)CNC(=O)[C@H](CC(C)C)NC(=O)[C@@H]1CCCN1C(=O)CNC(=O)[C@H](CO)NC(=O)[C@@H](N)[C@@H](C)O)C(=O)N[C@@H](C)C(=O)N[C@@H](CCC(=O)O)C(=O)N[C@@H](CCC(=O)O)C(=O)N[C@@H](CC(C)C)C(=O)N[C@@H](CC(N)=O)C(=O)NCC(=O)N[C@@H](Cc1ccc(O)cc1)C(=O)N[C@@H](CO)C(=O)N[C@@H](CCCN=C(N)N)C(=O)N[C@@H](CCCCN)C(=O)N[C@@H](CCCCN)C(=O)NCC(=O)NCC(=O)N[C@@H](Cc1ccccc1)C(=O)N[C@@H](CO)C(=O)N[C@@H](Cc1ccccc1)C(=O)N[C@@H](CCCN=C(N)N)C(=O)N[C@@H](Cc1ccccc1)C(=O)NCc1ccccc1 (H-TSGPLGNLAEELNGYSRKKGGFSFRF-NHBn) are within 1.5-fold of each other in EC50: 43.2 nM for the first, 39 nM for the second.

First: NCCCC[C@H](N)C(=O)NCC(=O)NCC(=O)N[C@@H](Cc1ccccc1)C(=O)N[C@@H](CO)C(=O)N[C@@H](Cc1ccccc1)C(=O)N[C@@H](CCCN=C(N)N)C(=O)N[C@@H](Cc1ccccc1)C(N)=O (H-KGGFSFRF-NH2)
Second: NCC(=O)NCC(=O)N[C@@H](Cc1ccccc1)C(=O)N[C@H](CO)C(=O)N[C@@H](Cc1ccccc1)C(=O)N[C@@H](CCCN=C(N)N)C(=O)N[C@@H](Cc1ccccc1)C(N)=O
The EC50 of the first is 2.9-fold lower: 1710 nM for the first, 4980 nM for the second.

Compared with CC[C@@H](C)[C@H](NC(=O)[C@H](Cc1ccccc1)NC(=O)CNC(=O)CN)C(=O)N[C@@H](Cc1ccccc1)C(=O)N[C@@H](CCCN=C(N)N)C(=O)N[C@@H](Cc1ccccc1)C(N)=O, CC(C)[C@H](NC(=O)[C@H](Cc1ccccc1)NC(=O)CNC(=O)CN)C(=O)N[C@@H](Cc1ccccc1)C(=O)N[C@@H](CCCN=C(N)N)C(=O)N[C@@H](Cc1ccccc1)C(N)=O (H-GGFVFRF-NH2) is 2-fold higher in EC50: 817 nM for the first, 1630 nM for the second. The first is the more potent here.

C[C@H](NC(=O)CNC(=O)CN)C(=O)N[C@@H](CO)C(=O)N[C@@H](Cc1ccccc1)C(=O)N[C@@H](CCCNC(=N)N)C(=O)N[C@@H](Cc1ccccc1)C(N)=O (H-GGASFRF-NH2) and C[C@H](NC(=O)[C@H](Cc1ccccc1)NC(=O)CNC(=O)CN)C(=O)N[C@@H](Cc1ccccc1)C(=O)N[C@@H](CCCNC(=N)N)C(=O)N[C@@H](Cc1ccccc1)C(N)=O (H-GGFAFRF-NH2) are within 1.5-fold of each other in EC50: 1330 nM for the first, 1310 nM for the second.

Going from N=C(N)NCCC[C@H](NC(=O)[C@H](Cc1ccccc1)NC(=O)[C@H](CC1CCCCC1)NC(=O)[C@H](Cc1ccccc1)NC(=O)CNC(=O)CN)C(=O)N[C@@H](Cc1ccccc1)C(N)=O (H-GGF[Cha]FRF-NH2) to CC[C@H](NC(=O)[C@H](Cc1ccccc1)NC(=O)CNC(=O)CN)C(=O)N[C@@H](Cc1ccccc1)C(=O)N[C@@H](CCCNC(=N)N)C(=O)N[C@@H](Cc1ccccc1)C(N)=O (H-GGF[Abu]FRF-NH2), the EC50 falls from 1100 nM to 355 nM (3.1-fold). The second is the more potent here.

First: CC(C)C[C@H](NC(=O)[C@H](CCC(=O)O)NC(=O)[C@@H](N)CCC(=O)O)C(=O)N[C@@H](CC(N)=O)C(=O)NCC(=O)N[C@@H](Cc1ccc(O)cc1)C(=O)N[C@@H](CO)C(=O)N[C@@H](CCCNC(=N)N)C(=O)N[C@@H](CCCCN)C(=O)N[C@@H](CCCCN)C(=O)NCC(=O)NCC(=O)N[C@@H](Cc1ccccc1)C(=O)N[C@@H](CO)C(=O)N[C@@H](Cc1ccccc1)C(=O)N[C@@H](CCCNC(=N)N)C(=O)N[C@@H](Cc1ccccc1)C(N)=O (H-EELNGYSRKKGGFSFRF-NH2)
Second: N=C(N)NCCC[C@H](NC(=O)[C@H](Cc1ccccc1)NC(=O)[C@H](CO)NC(=O)[C@H](Cc1ccccc1)NC(=O)CNC(=O)CNC(=O)[C@H](CCCCN)NC(=O)[C@H](CCCCN)NC(=O)[C@H](CCCNC(=N)N)NC(=O)[C@H](CO)NC(=O)[C@H](Cc1ccc(O)cc1)NC(=O)CN)C(=O)N[C@@H](Cc1ccccc1)C(N)=O (H-GYSRKKGGFSFRF-NH2)
The EC50 of the first is 4.9-fold lower: 37.5 nM for the first, 185 nM for the second. The first is the more potent here.

Compared with N=C(N)NCCC[C@H](NC(=O)[C@H](Cc1ccccc1)NC(=O)[C@H](CCO)NC(=O)[C@H](Cc1ccccc1)NC(=O)CNC(=O)CN)C(=O)N[C@@H](Cc1ccccc1)C(N)=O (H-GGF[hSer]FRF-NH2), CCC[C@H](NC(=O)[C@H](Cc1ccccc1)NC(=O)CNC(=O)CN)C(=O)N[C@@H](Cc1ccccc1)C(=O)N[C@@H](CCCNC(=N)N)C(=O)N[C@@H](Cc1ccccc1)C(N)=O (H-GGF[Nva]FRF-NH2) is 1.6-fold lower in EC50: 374 nM for the first, 233 nM for the second.

First: CC(C)(C)C(=O)NCC(=O)NCC(=O)N[C@@H](Cc1ccccc1)C(=O)N[C@@H](CO)C(=O)N[C@@H](Cc1ccccc1)C(=O)N[C@@H](CCCN=C(N)N)C(=O)N[C@@H](Cc1ccccc1)C(N)=O (Piv-GGFSFRF-NH2)
Second: NC(=O)[C@H](Cc1ccccc1)NC(=O)[C@H](CCCN=C(N)N)NC(=O)[C@H](Cc1ccccc1)NC(=O)[C@H](CO)NC(=O)[C@H](Cc1ccccc1)NC(=O)CNC(=O)CNC(=O)c1ccco1 (2Furoyl-GGFSFRF-NH2)
The EC50 of the first is 3.7-fold higher: 2540 nM for the first, 695 nM for the second. The second is the more potent here.

NCCCC[C@H](NC(=O)[C@H](CCCCN)NC(=O)[C@H](CCCN=C(N)N)NC(=O)[C@@H](N)CO)C(=O)NCC(=O)NCC(=O)N[C@@H](Cc1ccccc1)C(=O)N[C@@H](CO)C(=O)N[C@@H](Cc1ccccc1)C(=O)N[C@@H](CCCN=C(N)N)C(=O)N[C@@H](Cc1ccccc1)C(N)=O (H-SRKKGGFSFRF-NH2) and N=C(N)NCCC[C@H](NC(=O)[C@H](Cc1ccccc1)NC(=O)[C@H](CO)NC(=O)[C@H](Cc1ccccc1)NC(=O)CNC(=O)CNC(=O)[C@H](CCCCN)NC(=O)[C@H](CCCCN)NC(=O)[C@@H](N)CCCNC(=N)N)C(=O)N[C@@H](Cc1ccccc1)C(N)=O (H-RKKGGFSFRF-NH2) are within 1.5-fold of each other in EC50: 237 nM for the first, 282 nM for the second.

Compared with CCN(Cc1ccccc1)C(=O)[C@H](Cc1ccccc1)NC(=O)[C@H](CCCN=C(N)N)NC(=O)[C@H](Cc1ccccc1)NC(=O)[C@H](CO)NC(=O)[C@H](Cc1ccccc1)NC(=O)CNC(=O)CN (H-GGFSFRF-X1), C[C@H](NC(=O)CN)C(=O)N[C@@H](Cc1ccccc1)C(=O)N[C@@H](CO)C(=O)N[C@@H](Cc1ccccc1)C(=O)N[C@@H](CCCN=C(N)N)C(=O)N[C@@H](Cc1ccccc1)C(N)=O (H-GAFSFRF-NH2) is 2.7-fold higher in EC50: 1090 nM for the first, 2980 nM for the second.

First: CC(C)C[C@H](NC(=O)[C@H](CCC(=O)O)NC(=O)[C@H](CCC(=O)O)NC(=O)[C@H](C)NC(=O)[C@H](CC(C)C)NC(=O)[C@@H](NC(=O)CNC(=O)[C@H](CC(C)C)NC(=O)[C@@H]1CCCN1C(=O)CNC(=O)[C@H](CO)NC(=O)[C@H](C)N)[C@@H](C)O)C(=O)N[C@@H](CO)C(=O)N[C@@H](CO)C(=O)N[C@@H](Cc1ccc(O)cc1)C(=O)N[C@@H](CO)C(=O)N[C@@H](CCCNC(=N)N)C(=O)N[C@@H](CCCNC(=N)N)C(=O)N[C@@H](CCCCN)C(=O)NCC(=O)NCC(=O)N[C@@H](Cc1ccccc1)C(=O)N[C@@H](CO)C(=O)N[C@@H](Cc1ccccc1)C(=O)N[C@@H](CCCNC(=N)N)C(=O)N[C@@H](Cc1ccccc1)C(N)=O (H-ASGPLGTLAEELSSYSRRKGGFSFRF-NH2)
Second: CC(C)C[C@H](NC(=O)[C@H](CC(N)=O)NC(=O)CNC(=O)[C@H](CC(C)C)NC(=O)[C@@H]1CCCN1C(=O)CNC(=O)[C@H](CO)NC(=O)[C@@H](N)[C@@H](C)O)C(=O)N[C@@H](C)C(=O)N[C@@H](CCC(=O)O)C(=O)N[C@@H](CCC(=O)O)C(=O)N[C@@H](CC(C)C)C(=O)N[C@@H](CC(N)=O)C(=O)NCC(=O)N[C@@H](Cc1ccc(O)cc1)C(=O)N[C@@H](CO)C(=O)N[C@@H](CCCNC(=N)N)C(=O)N[C@@H](CCCCN)C(=O)N[C@@H](CCCCN)C(=O)NCC(=O)NCC(=O)N[C@@H](Cc1ccccc1)C(=O)N[C@@H](CO)C(=O)N[C@@H](Cc1ccccc1)C(=O)N[C@@H](CCCNC(=N)N)C(=O)N[C@@H](Cc1ccccc1)C(=O)N(N1CCCCC1)N1CCCCC1 (H-TSGPLGNLAEELNGYSRKKGGFSFRF-X3)
The EC50 of the first is 58-fold lower: 4.9 nM for the first, 282 nM for the second.

Going from CC(C)(C)[C@H](NC(=O)[C@H](Cc1ccccc1)NC(=O)CNC(=O)CN)C(=O)N[C@@H](Cc1ccccc1)C(=O)N[C@@H](CCCN=C(N)N)C(=O)N[C@@H](Cc1ccccc1)C(N)=O (H-GGF[Tle]FRF-NH2) to NCCCC[C@H](NC(=O)[C@H](CCCCN)NC(=O)[C@H](CCCN=C(N)N)NC(=O)[C@H](CO)NC(=O)[C@H](Cc1ccc(O)cc1)NC(=O)CNC(=O)[C@@H](N)CC(N)=O)C(=O)NCC(=O)NCC(=O)N[C@@H](Cc1ccccc1)C(=O)N[C@@H](CO)C(=O)N[C@@H](Cc1ccccc1)C(=O)N[C@@H](CCCN=C(N)N)C(=O)N[C@@H](Cc1ccccc1)C(N)=O (H-NGYSRKKGGFSFRF-NH2), the EC50 falls from 1820 nM to 95.3 nM (19-fold). The second is the more potent here.
